Experimental findings from ChEMBL document CHEMBL1135937, “Further studies on conformationally constrained tricyclic tropane analogues and their uptake inhibition at monoamine transporter sites: synthesis of (Z)-9-(substituted arylmethylene)-7-azatricyclo[4.3.1.0(3,7)]decanes as a novel class of serotonin transporter inhibitors” (J Med Chem, 2002) are described below.

Some results are limits rather than exact numbers.

As usually defined, the Ki is a dissociation constant, usually derived from enzyme kinetics or from competition with a known ligand. Low readings indicate tighter binding, high ones weaker binding.

Assay [1] concerns the target Sodium-dependent dopamine transporter (Rattus norvegicus, UniProt P23977). In words: Ability to inhibit high affinity reuptake of [3H]DA from dopamine transporter into nerve endings synaptosomes. The format is subcellular, Brain. The method in brief:
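Rat striatal P2 synaptosomes in modified KRH buffer (pH 7.4, with nialamide), preincubated with drug for 30 min at 4 °C, then 15 min at 37 °C. Uptake of [3H]DA (~5 nM final) ran for 5 min and was stopped by cold Na-free buffer and filtration. IC50 from six concentrations in triplicate; Ki by Cheng–Prusoff, 2–4 experiments.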

Assay [2] addresses Norepinephrine transporter (Rattus norvegicus, UniProt Q9WTR4). In words: Ability to inhibit high affinity reuptake of [3H]-NE (Norepinephrine transporter) into nerve ending synaptosomes prepared from brain regions. The format is subcellular.
Assay [3] deals with Sodium-dependent serotonin transporter (Rattus norvegicus, UniProt P31652). In words: Inhibition of high affinity re-uptake of [3H]5-HT (serotonin) into nerve ending synaptosomes. The format is subcellular, Brain. The gist of the method: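 Synaptosomes (P2) from rat midbrain in modified KRH buffer (pH 7.4, with nialamide), preincubated with drug for 30 min at 4 °C, then 15 min at 37 °C. [3H]5-HT (~5 nM final) uptake ran for 5 min, then filtration and scintillation counting. IC50 from six concentrations in triplicate; Ki by Cheng–Prusoff, 2–4 experiments.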

Assay [4] can be described thus: Uptake ratio Ki of dopamine relative to serotonin (5-HT) at monoamine transporter.
Assay [5] is described as follows: Uptake ratio Ki of norepinephrine relative to dopamine at monoamine transporter.
Assay [6] is described as follows: Uptake ratio Ki of norepinephrine relative to serotonin (5-HT) at monoamine transporter.

Chain of Sodium-dependent dopamine transporter (P23977 whole entry): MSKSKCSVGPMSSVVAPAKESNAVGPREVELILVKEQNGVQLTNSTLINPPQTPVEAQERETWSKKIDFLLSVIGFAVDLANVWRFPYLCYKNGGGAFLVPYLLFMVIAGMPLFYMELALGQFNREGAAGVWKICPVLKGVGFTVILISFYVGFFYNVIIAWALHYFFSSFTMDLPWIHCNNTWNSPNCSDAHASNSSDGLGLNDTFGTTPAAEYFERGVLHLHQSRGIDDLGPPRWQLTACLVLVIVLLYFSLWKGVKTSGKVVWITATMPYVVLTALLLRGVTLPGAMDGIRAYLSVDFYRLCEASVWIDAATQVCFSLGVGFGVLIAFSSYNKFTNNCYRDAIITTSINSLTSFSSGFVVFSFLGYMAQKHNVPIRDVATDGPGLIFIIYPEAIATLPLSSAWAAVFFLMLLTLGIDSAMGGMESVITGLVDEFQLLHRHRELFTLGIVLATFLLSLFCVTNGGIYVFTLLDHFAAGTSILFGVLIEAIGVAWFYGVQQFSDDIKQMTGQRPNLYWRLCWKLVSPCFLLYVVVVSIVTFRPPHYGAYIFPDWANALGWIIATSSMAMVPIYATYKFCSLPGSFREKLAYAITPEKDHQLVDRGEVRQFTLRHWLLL
Chain of Norepinephrine transporter (Q9WTR4 whole entry): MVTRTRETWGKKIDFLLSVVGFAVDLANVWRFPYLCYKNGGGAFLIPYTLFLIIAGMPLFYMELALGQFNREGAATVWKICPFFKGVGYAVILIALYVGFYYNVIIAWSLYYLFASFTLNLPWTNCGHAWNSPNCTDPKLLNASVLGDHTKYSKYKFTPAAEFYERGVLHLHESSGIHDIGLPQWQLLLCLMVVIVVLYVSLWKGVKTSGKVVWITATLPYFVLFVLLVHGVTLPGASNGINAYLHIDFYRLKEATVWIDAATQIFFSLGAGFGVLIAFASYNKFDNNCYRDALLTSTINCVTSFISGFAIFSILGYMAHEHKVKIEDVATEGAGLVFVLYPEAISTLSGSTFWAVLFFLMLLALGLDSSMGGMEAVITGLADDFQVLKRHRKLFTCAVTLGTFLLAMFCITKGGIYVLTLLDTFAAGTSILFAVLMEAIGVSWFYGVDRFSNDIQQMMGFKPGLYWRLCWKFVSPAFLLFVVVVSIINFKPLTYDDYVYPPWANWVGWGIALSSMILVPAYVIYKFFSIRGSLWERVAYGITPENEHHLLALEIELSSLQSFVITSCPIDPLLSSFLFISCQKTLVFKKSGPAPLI
Chain of Sodium-dependent serotonin transporter (P31652 whole entry): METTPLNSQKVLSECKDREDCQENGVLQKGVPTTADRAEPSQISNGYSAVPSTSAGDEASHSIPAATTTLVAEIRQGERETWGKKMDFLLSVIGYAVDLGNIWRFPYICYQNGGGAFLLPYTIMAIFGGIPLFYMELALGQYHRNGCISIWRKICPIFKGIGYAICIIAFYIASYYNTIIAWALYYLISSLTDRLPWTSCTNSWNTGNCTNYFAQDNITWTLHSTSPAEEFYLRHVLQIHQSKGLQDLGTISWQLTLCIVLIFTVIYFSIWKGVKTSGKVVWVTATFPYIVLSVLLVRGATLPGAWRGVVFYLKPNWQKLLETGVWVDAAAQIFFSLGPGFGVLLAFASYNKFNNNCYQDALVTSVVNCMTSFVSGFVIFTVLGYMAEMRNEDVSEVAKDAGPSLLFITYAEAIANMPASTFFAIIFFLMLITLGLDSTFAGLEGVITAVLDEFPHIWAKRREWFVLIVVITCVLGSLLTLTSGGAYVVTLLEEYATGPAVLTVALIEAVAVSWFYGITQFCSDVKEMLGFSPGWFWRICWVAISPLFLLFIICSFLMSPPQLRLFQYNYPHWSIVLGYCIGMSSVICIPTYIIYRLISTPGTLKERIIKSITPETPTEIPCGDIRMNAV

As for `COC(=O)C1C2CC3CCC1N3C/C2=C\c1ccc(C)cc1` (stereo not given), the Ki is 649 nM in assay [1], 146 nM in assay [2] and 15 nM in assay [3]. The Ratio worked out at 43.3 in assay [4], 0.22 in assay [5] and 9.7 in assay [6].
For the molecule `Clc1ccc(/C=C2\CN3C4CCC3C(COc3ccc(I)cc3)C2C4)cc1Cl` (stereo not given), the Ki in assay [1] was determined as 13700 nM; in assay [2] it was 2510 nM; in assay [3], 1170 nM. The values for the Ratio in assay [4], in assay [5] and in assay [6] were 11.7, 0.18 and 2.1, respectively.
`COC(=O)C1C2CC3CCC1N3C/C2=C\c1ccc(Cl)c(Cl)c1` (stereo not given): the figures for the Ki in assay [1], in assay [2] and in assay [3] were 1920 nM, 1000 nM and 20 nM, respectively. The Ratio in assay [4] is 96; in assay [5], 0.52; in assay [6] it was 50.
As for `COC(=O)C1C2CC3CCC1N3C/C2=C\c1ccc(Br)cc1` (stereo not given), the Ki was determined as 495 nM in assay [1], 178 nM in assay [2] and 11 nM in assay [3]. For the same molecule, the results for the Ratio in assay [4], in assay [5] and in assay [6] were 45, 0.36 and 16, respectively.
As for `CCC(=O)C1C2CC3CCC1N3C/C2=C\c1ccc(Cl)c(Cl)c1` (stereo not given), the Ki in assay [1] is 6840 nM; in assay [2], 651 nM; in assay [3], 2.2 nM. Further, the Ratio in assay [4] worked out at 3110; in assay [5] it was 0.1; in assay [6], 296.
Consider `COC(=O)C1C2CC3CCC1N3C/C2=C\c1ccc(C)c(C)c1` (stereo not given), for which the Ki in assay [2] is 659 nM; in assay [3], 10.1 nM. Besides, the Ratio in assay [6] was determined as 65.
Consider `O=C(CCCCCCCCCC(=O)OCC1C2CC3CCC1N3C/C2=C\c1ccc(Cl)c(Cl)c1)OCC1C2CC3CCC1N3C/C2=C\c1ccc(Cl)c(Cl)c1` (stereo not given), for which the Ki in assay [1] is greater than 10000 nM; in assay [2], greater than 10000 nM; in assay [3], 8.5 nM. The Ratio in assay [4] and in assay [6] was greater than 1170 in each case.
Consider `O=C(OCC1C2CC3CCC1N3C/C2=C\c1ccc(Br)c(Cl)c1)c1ccccc1` (stereo not given), for which the inhibitory constant (Ki) in assay [1] is greater than 10000 nM; in assay [2], 3840 nM; in assay [3] it was 3.2 nM. The Ratio was greater than 3120 in assay [4], less than 0.38 in assay [5] and 1200 in assay [6].
For `COC(=O)C1C2CC3CCC1N3C/C2=C\c1ccc(C(C)C)cc1` (stereo not given), the figures for the Ki in assay [2] and in assay [3] were 1110 nM and 10.2 nM, respectively. Besides, the Ratio in assay [6] is 109.
With `CON(C)C(=O)C1C2CC3CCC1N3C/C2=C\c1ccc(Cl)c(Cl)c1` (stereo not given), the values for the Ki in assay [1], in assay [2] and in assay [3] were 8620 nM, 396 nM and 30.7 nM, respectively. Further, the figures for the Ratio in assay [4], in assay [5] and in assay [6] were 281, 0.05 and 12.9, respectively.
On to `O=C(OCC1C2CC3CCC1N3C/C2=C\c1ccc(Cl)c(Cl)c1)c1ccccc1` (stereo not given), for which the inhibition constant Ki in assay [1] was 14100 nM; in assay [2], 3070 nM; in assay [3], 3.1 nM. Also, the values for the Ratio in assay [4], in assay [5] and in assay [6] were 4550, 0.22 and 990, respectively.
Regarding `COC(=O)C1C2CC3CCC1N3C/C2=C\c1ccc2ccc3cccc4ccc1c2c34` (stereo not given), the inhibition constant (Ki) in assay [1] worked out at 9920 nM; in assay [3], 860 nM. In assay [4], the Ratio turned out to be 11.5.
`COC(=O)C1C2CC3CCC1N3C/C2=C\c1ccc(OC)cc1` (stereo not given): the figures for the inhibition constant (Ki) in assay [1], in assay [2] and in assay [3] were 3130 nM, 187 nM and 56 nM, respectively. Moreover, the Ratio in assay [4] was 55.9; in assay [5] it was 0.06; in assay [6] it was 3.3.
`COC(=O)C1C2CC3CCC1N3C/C2=C\c1ccccc1` (stereo not given): the Ki in assay [1] came to 481 nM; in assay [2] it was 53 nM; in assay [3], 1140 nM. In addition, the results for the Ratio in assay [4], in assay [5] and in assay [6] were 0.42, 0.11 and 0.05, respectively.
Take `O=C(OCC1C2CC3CCC1N3C/C2=C\c1ccc(I)c(Cl)c1)c1ccccc1` (stereo not given): the inhibition constant Ki in assay [1] and in assay [2] was greater than 10000 nM throughout. Moreover, the Ratio in assay [4] and in assay [6] was greater than 6e+06 each time.
As to `CNC(=O)C1C2CC3CCC1N3C/C2=C\c1ccc(Cl)c(Cl)c1` (stereo not given), the figures for the Ki in assay [1], in assay [2] and in assay [3] were 3780 nM, 417 nM and 29.8 nM, respectively. In addition, the values for the Ratio in assay [4], in assay [5] and in assay [6] were 127, 0.11 and 14, respectively.
As to `COC(=O)C1C2CC3CCC1N3C/C2=C\c1ccc(I)c(Cl)c1` (stereo not given), the Ki in assay [1] turned out to be 3140 nM; in assay [2], 272 nM; in assay [3], 1.8 nM. In addition, the Ratio came out at 1740 in assay [4], 0.09 in assay [5] and 151 in assay [6].
`COC(=O)C1C2CC3CCC1N3C/C2=C\c1ccc(/C=C2\CN3C4CCC3C(C(=O)OC)C2C4)cc1` (stereo not given): the Ki in assay [1] was found to be 38900 nM; in assay [2], 33400 nM; in assay [3], 993 nM. The Ratio in assay [4] was determined as 39.2; in assay [5] it was 0.86; in assay [6] it was 34.
Turning to `COC(=O)C1C2CC3CCC1N3C/C2=C\c1cc2ccccc2c2ccccc12` (stereo not given), the Ki amounted to 1640 nM in assay [1], 13000 nM in assay [2] and 233 nM in assay [3]. Moreover, the figures for the Ratio in assay [4], in assay [5] and in assay [6] were 7, 7.93 and 56, respectively.
In the case of `O=C(OCC1C2CC3CCC1N3C/C2=C\c1ccc(Br)cc1)c1ccccc1` (stereo not given), the values for the Ki in assay [1], in assay [2] and in assay [3] were 3300 nM, 4470 nM and 3.95 nM, respectively. The Ratio was determined as 835 in assay [4], 1.35 in assay [5] and 1130 in assay [6].
For `COC(=O)C1C2CC3CCC1N3C/C2=C\c1ccc2ccccc2c1` (stereo not given), the Ki was 735 nM in assay [1], 157 nM in assay [2] and 21 nM in assay [3]. The Ratio in assay [4] turned out to be 35; in assay [5], 0.21; in assay [6], 7.5.
For the molecule `COC(=O)C1C2CC3CCC1N3C/C2=C\c1ccc(C)c(Cl)c1` (stereo not given), the Ki in assay [1] was greater than 10000 nM; in assay [2], 198 nM; in assay [3], 6.4 nM. Also, the Ratio in assay [4] is greater than 1560; in assay [5], less than 0.02; in assay [6], 31.
As to `Clc1ccc(/C=C2\CN3C4CCC3C(/C=C\c3ccccc3)C2C4)cc1Cl` (stereo not given), the Ki was 2110 nM in assay [1], 2790 nM in assay [2] and 245 nM in assay [3]. Also, the results for the Ratio in assay [4], in assay [5] and in assay [6] were 8.6, 1.32 and 11.4, respectively.
Consider `O=C(OCC1C2CC3CCC1N3C/C2=C\c1ccc(Cl)c(Cl)c1)c1ccc(I)cc1` (stereo not given), for which the inhibitory constant (Ki) in assay [1] came to 17700 nM; in assay [2], 8590 nM; in assay [3], 48.7 nM. In addition, the Ratio was determined as 363 in assay [4], 0.48 in assay [5] and 176 in assay [6].
Take `Cc1ccc(/C=C2\CN3C4CCC3C(COC(=O)c3ccccc3)C2C4)cc1Cl` (stereo not given): the Ki is greater than 10000 nM in assay [1], greater than 10000 nM in assay [2] and 2 nM in assay [3]. Also, the Ratio in assay [4] and in assay [6] was greater than 20000 each time.
Consider `COC(=O)C1C2CC3CCC1N3C/C2=C\c1ccc(C(F)(F)F)cc1` (stereo not given), for which the figures for the Ki in assay [2] and in assay [3] were 1830 nM and 12.6 nM, respectively. Moreover, in assay [6], the Ratio is 145.
Turning to `O=C(OCC1C2CC3CCC1N3C/C2=C\c1ccc(I)cc1)c1ccccc1` (stereo not given), the Ki in assay [1] was greater than 10000 nM; in assay [2] it was 8190 nM. Moreover, the results for the Ratio in assay [4], in assay [5] and in assay [6] were greater than 100000, less than 0.82 and 81900, respectively.
